Results pooled from the literature.
Lines come from different studies, so protocols differ.
Target: Angiopoietin-1 receptor (TEK, Homo sapiens, UniProt Q02763)

Structure (SMILES) | test | setting | remaining binding
C[C@@H]1CN(c2ccc3ncc(-c4ccc5[nH]nc(C6CC6)c5c4)n3n2)C[C@H](C)O1 | binding, competition with immobilised ligand | 50 nM | 99%
CN(C)c1nccc(-c2cnn3ncccc23)n1 | binding | 1 µM | 100%
CN(C)C(=O)Cn1cc(-c2nc(C3(c4ccc(-c5cnc(N)nc5)cc4)CC3)no2)cn1 | cell-free assay, competition with immobilised ligand | 1 µM | 88%
N[C@@H]1CCN(c2nccc(-c3cnn4ncccc34)n2)C1 | binding | 1 µM | 98%
C[C@H](NC(=O)c1cnc2n1[C@](C)(Cc1ccc(C#N)cc1)C(=O)N2c1cc(Cl)c(F)c(Cl)c1)C(=O)NC1(c2ccccn2)CC1 | cell-free assay, competition with immobilised ligand | 1 µM | 91%
O=C(NCCCN1CCOCC1)c1ccc(Nc2nccc(-c3cc4ccccc4s3)n2)cc1 | binding, competition with immobilised ligand | 1 µM | 58%
O=C(NCc1ncc(C(F)(F)F)cc1Cl)c1ccc2c(c1)C1(CCS(=O)(=O)CC1)[C@H](C1CC1)N2S(=O)(=O)c1ccc(F)cc1 | cell-free assay, competition with immobilised ligand | 1 µM | 100%
C[C@@H](c1ccc(-n2cnc3c(N)ncnc32)cc1)N1CCc2nn(C)c(Cc3ccccc3)c2C1=O | binding, competition with immobilised ligand | 0.1 µM | 81%
Cc1cnn2ncc(-c3ccnc(N(C)C)n3)c2c1 | binding | 1 µM | 100%
O=C(NCCCN1CCOCC1)c1ccc(Nc2ncc(Cl)c(-c3ccc(Cl)s3)n2)cc1 | binding, competition with immobilised ligand | 1 µM | 47%
COc1cnc(Nc2cccc(S(N)(=O)=O)c2)nc1N1CCN(c2ccccc2)C(=O)C1 | binding, competition with immobilised ligand | 1 µM | 100%
c1cnn2ncc(-c3ccnc(N4CCC45COC5)n3)c2c1 | binding | 1 µM | 83%
O=C(c1ccc(Nc2ncc(Cl)c(-c3ccc(Cl)s3)n2)cc1)N1CCC(N2CCCC2)CC1 | binding, competition with immobilised ligand | 1 µM | 23%
CS(=O)(=O)N1CCCC(NC(=O)[C@H](CCC2CCCCC2)NC(=O)c2ccc(CNc3ncnc4c3nnn4-c3ccccc3)cc2)C1 (stereo partly shown) | cell-free assay, competition with immobilised ligand | 0.1 µM | 73%
F[C@@H]1CCN(c2nccc(-c3cnn4ncccc34)n2)C1 | binding | 1 µM | 100%
C[C@@H]1CN(c2cc(-c3nn(C)c4ccc(OC5(C)CC5)cc34)ncn2)C[C@H](C)O1 | cell-free assay, competition with immobilised ligand | 1 µM | 94%
CC(C)(C)c1ccc(-c2nc(CBr)nn2-c2cccc(O)c2)cc1 | cell-free assay, competition with immobilised ligand | 10 µM | 99%
O=C(Nc1c[nH]nc1C(=O)NC1CCNCC1)c1cc(F)cc(F)c1 | binding, competition with immobilised ligand | 1 µM | 94%
CCN1CCN(Cc2ccc(C(=O)Nc3ccc(C)c(Oc4ccc5c(c4)CC(=O)N5)c3)cc2C(F)(F)F)CC1 | binding, competition with immobilised ligand | 1 µM | 100%
COc1cc(-c2cn(C3CCc4ccccc4N(CC(F)(F)F)C3=O)nn2)ccc1-n1ccc(C)n1 (stereo not shown) | cell-free assay, competition with immobilised ligand | 1 µM | 81%
C[C@H]1CCN(c2nccc(-c3cnn4ncccc34)n2)C1 | binding | 1 µM | 82%
O=C1CCc2cc(Nc3cc(OC4CCOCC4)c([N+](=O)[O-])cc3Cl)ccc2N1 | cell-free assay, competition with immobilised ligand | 1 µM | 76%
N#Cc1ccccc1CSc1nnc2c(n1)[nH]c1ccccc12 | binding, competition with immobilised ligand | 10 µM | 100%
Cc1nc(N2CC[C@@H](O)C2)ncc1-c1cc(C(F)(F)F)cc2[nH]ncc12 | cell-free assay, competition with immobilised ligand | 1 µM | 100%
c1cncc(-c2cccc(Nc3nccc(NC4CCCCC4)n3)c2)c1 | binding, competition with immobilised ligand | 10 µM | 38%
